The subject of one data set is hMcl-1 construct. Briefly: In vitro denaturation thermal shift. The data set is classed as binding, human. To be noted: hMcl-1 construct used for biochemical and crystallization studies (Figure S4).
For data set [1], the target named is T1, hMcl-1 (Homo sapiens, UniProt Q07820). Briefly: Mass spectrometry of covalent adduct. Format: binding. To be noted: protein alone 18,763 Da (Figure S1).
In data set [2] the test system is Mcl-1 in A549 cell lysates. In words: Covalent adduct in spiked A549 cell lysates by immunoblotting. The data set is classed as binding, human. To be noted: A549 cell lysates spiked with 100 μM compound for 1 h at 37 °C, western blot. In a few lines: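 A549 cells grown in Ham's F-12 with GlutaMAX, 10% FBS, PenStrep and 0.5 μg/mL puromycin. Harvested cells were lysed for 20 min on ice in Tris pH 7.4 buffer with Triton X-100, deoxycholate, SDS, IGEPAL, EDTA, protease and phosphatase inhibitors. Cleared, protein-quantified supernatant was incubated with DMSO or 100 μM test compound for 1 h at 37 °C. Then SDS-PAGE, PVDF transfer, milk block, anti-Mcl-1 and β-tubulin overnight at 4 °C, HRP secondary, ECL.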
In general terms: Immunoblotting shows a protein as a band on a membrane.

Another data set relates to Mcl-1 in A549 cells. Briefly: Mcl-1 protein levels in A549 cells by immunoblotting. The data set is classed as cell-based, human. To be noted: 50 or 100 μM compound, 2 h, western blot relative to β-tubulin. In a few lines: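 A549 cells grown in Ham's F-12 with GlutaMAX, 10% FBS, 1% PenStrep and 0.5 μg/mL puromycin. Cells were exposed to DMSO or test compound (50 or 100 μM) for 2 h, with or without 30 min pre-treatment with 1 μM carfilzomib. Lysates were run on SDS-PAGE, transferred to PVDF, blocked in 5% milk/TBS-T, probed overnight at 4 °C for Mcl-1 and β-tubulin, then HRP secondary and ECL detection.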

In data set [3] the target is T1, hMcl-1. Briefly: DELFIA displacement assay, hMcl-1. The data set is classed as binding.
The nature of a further data set: Solubility. Format: physicochemical. The conditions noted are these: qualitative, relative to peptides 10 and 11.
The target in another data set is T2, hBfl-1 (Homo sapiens, UniProt Q16548).
T2 sequence (Q16548 1-149): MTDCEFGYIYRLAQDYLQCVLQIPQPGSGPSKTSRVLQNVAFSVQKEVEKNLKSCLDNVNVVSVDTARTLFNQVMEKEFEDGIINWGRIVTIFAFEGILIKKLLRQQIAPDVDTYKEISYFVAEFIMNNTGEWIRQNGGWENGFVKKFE
In words: DELFIA displacement assay, hBfl-1. Format: binding.

For data set [4], the target named is T3, hBfl-1 (residues 1–149) with N-terminal His tag (human, UniProt Q16548 1-149).
T3 sequence (looked up): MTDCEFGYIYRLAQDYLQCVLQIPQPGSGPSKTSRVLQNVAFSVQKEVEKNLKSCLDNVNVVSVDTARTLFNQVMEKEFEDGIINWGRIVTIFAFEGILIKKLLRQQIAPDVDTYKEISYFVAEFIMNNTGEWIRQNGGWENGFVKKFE
In words: DELFIA displacement assay.

Data set [5] concerns the target T4, hMcl-1 (residues 172–323) with N-terminal His tag (human, UniProt Q07820 172-323). In words: DELFIA displacement assay.
Data set [6] addresses T4, hMcl-1 (residues 172–323) with …. Briefly: DELFIA displacement assay. The source holds these as a separate data set.

Non-standard residues stand in square brackets, D forms with d. Residues, ends and D or L forms follow the SMILES beside them. No end group written: not given here. *: point of attachment. Benzoyl(2-OMe,5-SO2F) = COc1ccc(S(=O)(=O)F)cc1C(=O)*; Biotin = O=C1N[C@H]2[C@H](CS[C@H]2CCCCC(=O)*)N1; X1 = Cc1ccc(S(=O)(=O)F)cc1C(=O)*; hSer = N[C@@H](CCO)C(=O)O; Nle = CCCC[C@H](N)C(=O)O; Abu = CC[C@H](N)C(=O)O; Dap = NC[C@H](N)C(=O)O; Ahx = NCCCCCC(=O)O

T1 sequence (Q07820 172-323): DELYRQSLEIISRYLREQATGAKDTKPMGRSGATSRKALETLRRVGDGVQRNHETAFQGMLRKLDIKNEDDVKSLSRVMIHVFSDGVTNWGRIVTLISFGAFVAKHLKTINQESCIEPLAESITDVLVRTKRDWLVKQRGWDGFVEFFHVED
T4 sequence (Q07820 172-323): as above

`CC[C@H](C)[C@H](NC(=O)[C@H](CCCNC(=N)N)NC(=O)[C@H](CCCNC(=N)N)NC(=O)[C@H](CC(C)C)NC(=O)[C@H](CCC(N)=O)NC(=O)[C@H](CCC(=O)O)NC(=O)[C@H](C)NC(=O)[C@@H](NC(=O)[C@H](CNC(=O)c1cc(S(=O)(=O)F)ccc1C)NC(C)=O)[C@@H](C)CC)C(=O)NCC(=O)N[C@@H](CC(=O)O)C(=O)N[C@@H](CCCNC(=N)N)C(=O)N[C@@H](Cc1ccccc1)C(N)=O` [Compound 15] (Ac-[Dap](X1)IAEQLRRIGDRF-NH2): the denaturation thermal shift with hMcl-1 construct came out at 23 °C. Further, the “MW of hMcl-1 after incubation with compound” value on hMcl-1 [1] is given as 20,544 Da.

On to `CC[C@H](C)[C@H](NC(=O)[C@H](CCCNC(=N)N)NC(=O)[C@H](CCCNC(=N)N)NC(=O)[C@H](CC(C)C)NC(=O)[C@H](CCC(N)=O)NC(=O)[C@H](CCC(=O)O)NC(=O)[C@H](C)NC(=O)[C@@H](NC(=O)[C@H](CNC(=O)c1cc(S(=O)(=O)F)ccc1OC)NC(C)=O)[C@@H](C)CC)C(=O)NCC(=O)N[C@@H](CC(=O)O)C(=O)N[C@@H](CCCNC(=N)N)C(=O)N[C@@H](Cc1ccccc1)C(N)=O` [Compound 16] (Ac-[Dap](Benzoyl(2-OMe,5-SO2F))IAEQLRRIGDRF-NH2), for which the “covalent adduct with Mcl-1 by band shift in cell lysates” value in data set [2] is recorded as “Covalent adduct was detected”. In addition, in the data set on Mcl-1 in A549 cells, the Mcl-1 protein levels entry is given as “decrease in Mcl-1 protein levels”.

Turning to AIAQLLRRIGDAF-NH2 [Compound 8], the IC50 at hMcl-1 [3] was about 1.8 µM.

AIAQVLRRIGDAF-NH2 [Compound 7]: the IC50 on hMcl-1 [3] is about 1.8 µM.

With Ac-AIAEQLRRIGDRF-NH2 [Compound 12], in the data set “Solubility”, the solubility entry is listed as “increased solubility”. On hBfl-1, this molecule had a half-inhibitory concentration (IC50) of over 10 µM.

B1: biotinylated-BH3 peptide (biotin-AHA-EDIIRNIARHLAQVGDSMDR-NH2) (peptide)
peptide: {Biotin-Ahx}-EDIIRNIARHLAQVGDSMDR-NH2
SMILES: CC[C@H](C)[C@H](NC(=O)[C@H](CC(N)=O)NC(=O)[C@H](CCCNC(=N)N)NC(=O)[C@@H](NC(=O)[C@@H](NC(=O)[C@H](CC(=O)O)NC(=O)[C@H](CCC(=O)O)NC(=O)CCCCCNC(=O)CCCC[C@@H]1SC[C@@H]2NC(=O)N[C@@H]21)[C@@H](C)CC)[C@@H](C)CC)C(=O)N[C@@H](C)C(=O)N[C@@H](CCCNC(=N)N)C(=O)N[C@@H](Cc1c[nH]cn1)C(=O)N[C@@H](CC(C)C)C(=O)N[C@@H](C)C(=O)N[C@@H](CCC(N)=O)C(=O)N[C@H](C(=O)NCC(=O)N[C@@H](CC(=O)O)C(=O)N[C@@H](CO)C(=O)N[C@@H](CCSC)C(=O)N[C@@H](CC(=O)O)C(=O)N[C@@H](CCCNC(=N)N)C(N)=O)C(C)C
Regarding B1, the binding result in data set [4] and in data set [5] was “binds” each time.

B2: peptide 9 (peptide)
chain: H-AIAQ[hSer]LRRIGDAF-NH2
SMILES: CC[C@H](C)[C@H](NC(=O)[C@H](C)N)C(=O)N[C@@H](C)C(=O)N[C@@H](CCC(N)=O)C(=O)N[C@@H](CCO)C(=O)N[C@@H](CC(C)C)C(=O)N[C@@H](CCCNC(=N)N)C(=O)N[C@@H](CCCNC(=N)N)C(=O)N[C@H](C(=O)NCC(=O)N[C@@H](CC(=O)O)C(=O)N[C@@H](C)C(=O)N[C@@H](Cc1ccccc1)C(N)=O)[C@@H](C)CC
As to B2, the IC50 in [6] is about 3 µM.

Regarding H-AIAQALRRIGDAY-NH2 [peptide 2], the IC50 in [6] was over 3.6 µM.

In turn, Ac-AIAEALRRIGDAF-NH2 [peptide 10] registered an IC50 in data set [6] of 0.261 µM.

The molecule Ac-AIAEQLRRIGDRF-NH2 [peptide 12] displayed an IC50 in [6] of 0.57 µM.

H-AIAEQLRRIGDAF-NH2 [peptide 11] had an IC50 in [6] of 0.313 µM.

In data set [6], H-AIAQALRRIGDAR-NH2 [peptide 3] showed an IC50 of over 10 µM.

For H-AIAQALRRIGDAL-NH2 [peptide 4], in data set [6], the IC50 worked out at 1.2 µM.

B3: peptide 5 (peptide)
chain: H-AIAQALRRIGDA[Nle]-NH2
SMILES: CCCC[C@H](NC(=O)[C@H](C)NC(=O)[C@H](CC(=O)O)NC(=O)CNC(=O)[C@@H](NC(=O)[C@H](CCCNC(=N)N)NC(=O)[C@H](CCCNC(=N)N)NC(=O)[C@H](CC(C)C)NC(=O)[C@H](C)NC(=O)[C@H](CCC(N)=O)NC(=O)[C@H](C)NC(=O)[C@@H](NC(=O)[C@H](C)N)[C@@H](C)CC)[C@@H](C)CC)C(N)=O
On to B3, for which the IC50 in data set [6] was about 1.6 µM.

B4: peptide 6 (peptide)
chain: H-AIAQ[Abu]LRRIGDAF-NH2
SMILES: CC[C@H](NC(=O)[C@H](CCC(N)=O)NC(=O)[C@H](C)NC(=O)[C@@H](NC(=O)[C@H](C)N)[C@@H](C)CC)C(=O)N[C@@H](CC(C)C)C(=O)N[C@@H](CCCNC(=N)N)C(=O)N[C@@H](CCCNC(=N)N)C(=O)N[C@H](C(=O)NCC(=O)N[C@@H](CC(=O)O)C(=O)N[C@@H](C)C(=O)N[C@@H](Cc1ccccc1)C(N)=O)[C@@H](C)CC
B4 had a concentration for half-maximal inhibition (IC50) in [6] of about 1.3 µM.

By IC50 is commonly meant the concentration that inhibits the measured activity by half. The low end stands for greater potency, the high end for weaker potency.

The values above are taken from PMC8550878 (Journal of medicinal chemistry, 2021).
